Bioassay records: PubChem, The Scripps Research Institute Molecular Screening Center
This is a sample that favours compounds with a hit; in the whole collection about 1.8% have one here.
TCR-CD3 inh – inhibitors of human TCR-CD3 interaction, primary screen, biochemical, fluorescence, TAMRA-labeled TCR probe; T-cell receptor (TCR); inhibition, % at 9.4 µM; 360,000 tested, 0.37% active; in the data active = inhibition above about 19%;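 also: recombinant mutant TCR 2C K166C tagged with TAMRA read by polarization; 0% = receptor in buffer alone and 100% = receptor with positive control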
HTRA1 inh – HTRA1 serine protease inhibitors, primary screen, biochemical, fluorescence polarization, HTS. Q92743. inhibition, % at 5.96 µM. recombinant HTRA1, FP-rhodamine activity-based probe. 340,000 tested, 0.5% active; in the data active = inhibition above about 36%;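 also: 0% = enzyme with DMSO and 100% = wells lacking enzyme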
ABHD4 inh – ABHD4 inhibitors, primary screen, biochemical, fluorescence polarization, mouse | (Lyso)-N-acylphosphatidylethanolamine lipase (Mus musculus), Q8VD66 | purified mABHD4, FP-Rh probe fluorescence polarization | 370,000 tested, 0.54% active | inhibition, % at 8.92 µM;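 active = inhibition exceeding the mean over every tested compound plus 3 SD, cut at about 30% in these data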;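 also: 0% = plate median of compound wells and 100% = S159A mutant with DMSO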
Target sequence (Q8VD66 whole entry, looked up): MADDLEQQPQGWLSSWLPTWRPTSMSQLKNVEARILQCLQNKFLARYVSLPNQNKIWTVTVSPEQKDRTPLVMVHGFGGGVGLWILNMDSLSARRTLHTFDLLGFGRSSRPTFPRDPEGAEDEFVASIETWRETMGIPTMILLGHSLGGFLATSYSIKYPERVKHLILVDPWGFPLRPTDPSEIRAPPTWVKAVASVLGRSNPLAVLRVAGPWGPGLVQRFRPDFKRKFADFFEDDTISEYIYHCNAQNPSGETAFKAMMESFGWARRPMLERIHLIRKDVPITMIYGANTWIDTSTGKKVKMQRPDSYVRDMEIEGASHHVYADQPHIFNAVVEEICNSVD
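system = mouse ABHD4 enzyme, wild type | medium = HEPES pH 7.0, NaCl, Pluronic buffer | also added = FP-Rh probe | incubation = Enzyme–compound pre-incubation 45 min, then probe 60 min, both 25 °C | technique = fluorescence polarization, excitation 525 nm, emission 598 nm, BODIPY TMR filters | controls = S159A mutant high control, sample median low control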
Tn6 DDE FP – inhibitors of Tn6 peptide binding to fibrin DD(E), primary screen, biochemical, fluorescence polarization, human fibrin, Tn6 probe. Fibrinogen beta chain (Homo sapiens), P02675. Fibrin DD(E) TRITC-Tn6 fluorescence polarization displacement. inhibition, % at 8.3 µM. 370,000 tested, 0.21% active. AID 720509, 2013;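 active = inhibition above a per-campaign cutoff: mean of compounds within control limits plus 3 SD, cut at about 15% in these data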;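 also: 0% = median of all compound wells on the plate and 100% = blocking peptide control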
SIAE primary – human SIAE inhibitors, primary screen, biochemical, fluorescence polarization, FP-Rh probe, 1536-well HTS; inhibition, % at 9.66 µM; 370,000 tested, 0.69% active; AID 1053197, 2014; Sialate O-acetylesterase (Homo sapiens), Q9HAT2; SIAE FP-Rh probe binding;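 active = inhibition above a cutoff: mean of compounds within the control limits plus 3 SD of those, cut at about 17% in these data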;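 also: 0% = plate median of compound wells and 100% = probe without SIAE protein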
Tn7 DDE FP – inhibitors of Tn7 peptide binding to fibrin DD(E), primary screen, biochemical, fluorescence polarization, human fibrin, Tn7 probe. Fibrinogen beta chain (Homo sapiens), P02675. FP displacement of FITC-Tn7 peptide from fibrin DD(E); 0% = median of compound wells per plate. inhibition, % at 8.3 µM. 370,000 tested, 0.13% active. AID 720508, 2013;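 active = inhibition above the mean of compounds falling within the control limits plus 3 SD of them, cut at about 14% in these data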;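 also: 0% = plate median of compound wells and 100% = 10 µM Aha-Tn7 peptide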
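Test system – human fibrin DD(E) · Times – 10 min preincubation, 3 h with tracer, room temperature · Detection – fluorescence polarization of the labelled Tn7 tracer · Measure – percent inhibition normalized to high-control wells · Benchmarks – high control wells with 10 µM unlabelled Aha-Tn7 peptide (full inhibition) · Repeats – singlicate testing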
Tn7 DDE conf – inhibitors of Tn7 peptide binding to fibrin DD(E), confirmation, biochemical, fluorescence polarization, human fibrin, Tn7 probe. shares compounds with Tn7 DDE FP. FP displacement of TRITC-Tn7 peptide from DD(E); 0% set at plate's compound-well median. inhibition, % at 8.3 µM. 460 tested, 5% active;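 active = inhibition above the campaign cutoff, the mean of compounds within control limits plus 3 SD, cut at about 14% in these data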;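 also: 100% = median FP of high control wells holding Aha-Tn7 inhibitor peptide; displacers lower polarization since freed probe rises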
DDE Tn7 FP ctr – DD(E)-Tn7 binding inhibition, counter-screen. shares compounds with Tn7 DDE FP. fibrin DD(E), TRITC-Tn7 probe displacement, fluorescence polarization. inhibition, % at 8.3 µM. 460 tested, 3% active. AID 720633;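 active = inhibition above the cutoff, the mean of compounds lying between the control bounds plus 3 SD of those compounds, cut at about 17% in these data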;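 also: 0% = median of compound sample wells and 100% = excess unlabeled Aha-Tn7 peptide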
An asterisk follows results filed as active; nt = not tested or not shown.

SMILES	TCR-CD3 inh	HTRA1 inh	ABHD4 inh	Tn6 DDE FP	SIAE primary	Tn7 DDE FP	Tn7 DDE conf	DDE Tn7 FP ctr
Oc1ccc2nnc3c(Br)cnn3c2c1	2	4	7	-6	-9	17*	11	-1
CCOC(=O)c1c(-c2ccccc2)oc2ccc(O)c(CN3CCCC3)c12	1	-4	2	4	-1	15*	-2	-7
COc1ccc(N2C(=O)CC(Nc3ccc(C)cc3)C2=O)cc1 (stereo not drawn)	-5	3	9	6	10	5	nt	nt
O=C(O)CCCn1cc(NC(=O)c2cc(F)c(F)cc2Cl)cn1	1	1	-1	2	-2	-1	nt	nt
O=C(Nc1ccccc1)Nc1nc2ncccn2c1-c1ccc(C(F)(F)F)cc1	nt	nt	19	0	-5	4	nt	nt
O=C(N/N=C/c1cccc(OCc2ccccc2)c1)c1ccc(Br)cc1	6	-18	-8	-1	4	1	nt	nt
Cn1c(=O)c2[nH]c(-c3ccccc3)c(O)c2n(C)c1=O	1	7	11	1	7	17*	5	-1
COc1cccc(/C=C2/C(=O)NN(c3ccc(F)cc3)C2=O)c1	-9	-5	13	12	4	3	nt	nt
C#CCNC(=O)C[C@H]1C[C@@]2(C(=O)OC)C(=C[C@H](C(C)C)O[C@@H]2C2CC2)N(CCC2=CCCCC2)C1=O	nt	nt	-3	1	7	1	nt	nt
c1nc(NCC2CCOC2)c2cc(-c3ccc4c(c3)OCO4)ccc2n1 (stereo not drawn)	nt	nt	-3	-13	-28	-1	nt	nt
O=C(CSc1nnc(NC(=O)C2CC(=O)N(c3ccc(F)cc3)C2)s1)NC1CCCC1 (stereo not drawn)	8	1	0	10	-2	14*	9	4
CC(C)C[C@H]1COc2cc(Br)ccc2S(=O)(=O)N1Cc1cn(Cc2ccc(F)cc2)nn1	nt	nt	2	10	6	4	nt	nt
CCOC(=O)NC(=O)C(/C=N/c1sccc1C(=O)OC)=C(\C)O	6	nt	16	1	-1	29*	-4	-8
CC(=O)Nc1sc2c(c1-c1nc(-c3ccccc3)cs1)CCN(C(C)C)C2	nt	nt	17	-7	-3	-2	nt	nt
Cn1c(CN2CCCCC2)nc2cc(NC(=O)c3ccc(F)cc3)ccc21	6	-3	-2	-1	-3	15*	2	2
CCOC(=O)C1CCN(CC(=O)N2CCc3ccccc32)CC1	2	4	1	6	-1	14*	-3	-3
CC(NC(=O)COC(=O)[C@@H]1CCCN1S(=O)(=O)c1ccccc1F)C12CC3CC(CC(C3)C1)C2 (stereo partly drawn)	8	-27	-1	3	-6	14*	0	0
Cc1ccc(C(=O)N2CCC[C@@H]2C(=O)N2CCC[C@@H]2C(=O)NCc2ccccc2)cc1	-7	nt	0	3	2	9	nt	nt
O=C1CC(CC(=O)N/N=C/c2ccccc2[N+](=O)[O-])=NN1	-3	7	13	-4	-3	5	nt	nt
CC(C)n1nnnc1C1(C)CSCC(=O)N1Cc1cccc(F)c1 (stereo not drawn)	nt	nt	2	3	-1	4	nt	nt
O=c1c2sccc2[nH]c(=S)n1Cc1ccccc1	2	2	1	3	5	-2	nt	nt
CC1CCN(c2c(NCc3ccc(C(=O)N(C)C4CCCCC4)cc3)c(=O)c2=O)CC1	6	-4	-1	3	1	-5	nt	nt
C/C(=N\N=C1\NC(=O)CC(C(=O)O)S1)c1ccc(F)cc1 (stereo not drawn)	2	1	-3	4	-4	-5	nt	nt
CC(C)(C)N(Cc1cn(CC2CCCCC2)nn1)S(=O)(=O)c1ccccc1Br	nt	nt	0	5	0	1	nt	nt
Cc1cc(C(=O)NNc2c(Cl)cccc2Cl)no1	0	-6	-6	3	1	14*	2	-3
SMILES	TCR-CD3 inh	HTRA1 inh	ABHD4 inh	Tn6 DDE FP	SIAE primary	Tn7 DDE FP	Tn7 DDE conf	DDE Tn7 FP ctr
COc1ccc(CCC(=O)N2CCN(c3ccccc3)CC2)cc1OC	2	12	0	1	0	15*	-3	-14
CCn1c(=O)cc(SCC(=O)Nc2cccnc2)c2ccccc21	4	-5	-3	-2	-5	14*	2	-1
COc1cc(/C=N/NC(=O)C2(O)c3ccccc3-c3ccccc32)ccc1O	1	7	-1	2	10	0	nt	nt
Cc1cccc(S(=O)Cc2ccc(C(=O)NC3CCN(Cc4ccccc4)CC3)o2)c1 (stereo not drawn)	-2	0	-3	0	-1	1	nt	nt
O=C(c1cccc(NC2=NC3CS(=O)(=O)CC3S2)c1)N1CCN(c2cccc(Cl)c2)CC1 (stereo not drawn)	0	-1	-2	1	11	17*	7	-4
O=C(O)C1C2CCC1C(O)C2 (stereo not drawn)	1	5	-3	10	7	17*	1	2
Cc1ccc(S(=O)(=O)NC(CCCNC(=O)OCc2ccccc2)C(=O)O)cc1 (stereo not drawn)	-6	nt	-6	-8	-5	5	nt	nt
O=S1(=O)c2ccc(Br)cc2OC[C@@H](Cc2ccccc2)N1Cc1cn(Cc2ccc(Cl)cc2)nn1	nt	nt	-8	2	-1	-1	nt	nt
Nc1nc2c(ncn2[C@@H]2O[C@H](C(=O)NCC(c3ccccc3)c3ccccc3)[C@@H](O)[C@H]2O)c(=O)[nH]1	-6	nt	-1	3	-2	-6	nt	nt
CC1CCC(NC(=O)c2cc3c(=O)n(C)c4ccccc4c3n2C)CC1 (stereo not drawn)	-2	-1	1	11	-4	14*	1	-2
COc1ccc(-c2cn3c(C)c(C(=O)Nc4cccc(NC(C)=O)c4)sc3n2)cc1	7	0	-8	-4	0	14*	5	-5
COc1ccc([C@H]2N[C@]3(CCCN(Cc4ccc(C(F)(F)F)cc4)C3=O)[C@H]3C(=O)N(Cc4ccccc4)C(=O)[C@@H]23)cc1	0	-57	-9	0	-2	17*	8	7
